Calls of active or inactive are those of the source.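 Rule for the calls, unless noted: active = compounds giving at least 50% inhibition in the cell-based MKP-3 phosphatase rescue imaging test; inactive = the rest.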
Legend:
[1] = inhibitors of TNFa-induced NFkB p65 translocation, primary screen, imaging, HUVEC, MLSMR starter and 10KST1 sets (AID 438;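 active = inhibition above 20% together with a positive visual image hit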;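 note: compound added about 3h40 before a 20 min TNFalpha stimulation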;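 for inhibition: signal is the nuclear over cytoplasmic p65 intensity ratio per well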); conditions: HUVEC TNFa-induced p65 nuclear translocation; cell count: measured here: nuclei count (cytotoxicity indicator), at 2.08 µM; inhibition: at 2 µM, stronger effect = higher value, 0% TNFa-plus-vehicle, 100% no-TNFa wells
[2] = endothelial E-selectin expression blockers – imaging, HUVEC, immunofluorescence, MLSMR starter and 10KST1 sets, primary screen (AID 487;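 active = visually confirmed hit in the image check and inhibition above 20%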;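 for inhibition: signal is fraction of cell area covered by stained E-selectin grains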;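 for nuclei count: 100% = median nuclei count of all wells on the same plate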); conditions: HUVEC TNFalpha-induced E-selectin immunofluorescence imaging, at 2 µM; inhibition: stronger effect = higher value; nuclei count: measured here: cell number, toxicity
[3] = Primary imaging screen for DUSP6 inhibitors that restore phospho-Erk in transfected HeLa cells, chemical complementation (AID 609); conditions: HeLa MKP-3 transfected, phospho-Erk imaging KS statistic, at 10 µM, cells stimulated with TPA for 15 min;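 for inhibition: phospho-Erk level distribution per well compared with pooled transfected vehicle control wells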
[4] = molecular target: Dual specificity protein phosphatase 6 (Homo sapiens) (UniProt Q16828); experiment: as above; conditions: HeLa MKP-3 transfected, phospho-Erk imaging KS statistic; at 10 µM; stronger effect = higher value; cells stimulated with TPA for 15 min
[5] = molecular target: Voltage-gated potassium channel subunit beta-2 (Rattus norvegicus) (UniProt P62483); experiment: inhibitors of rat Kvbeta2 reductase activity – biochemical, NADPH fluorescence, primary screen (AID 622;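 active = fluorescence slope higher than the sample average by over 3 SD, cut at about -0.22 in these data, passing the limit was not always enough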;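 note: slope of raw intensity against log time taken from 70 to 1610 s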); conditions: recombinant KvBeta, 4-cyanobenzaldehyde reduction, at 10 µM, stronger effect = higher value
[6] = molecular target: Voltage-gated potassium channel subunit beta-2 (Rattus norvegicus) (UniProt P62483); experiment: enhancers of rat Kvbeta2 NADPH turnover – biochemical, NADPH fluorescence, primary screen (AID 623;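 active = NADPH fluorescence slope more negative than the mean of all samples by about 3 SD, 99.7% confidence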;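 note: fluorescence intensity change per second fitted from 20 to 320 s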); conditions: Recombinant KvBeta, NADPH fluorescence decrease slope, 10 min; at 10 µM; stronger effect = lower value
[7] = molecular target: Alpha-2C adrenergic receptor (Homo sapiens) (UniProt P18825); experiment: compounds altering alpha2C-coupled GIRK flux – cell-based, HEK293 alpha2C/GIRK1/2, thallium flux, primary screen (AID 624;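 active = fluorescence slope after compound addition differing from the mean of all screened samples at 99.7% confidence, in either direction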;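 note: slope of fluorescence ratio to pre-addition baseline per second over 15 to 24 s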); conditions: thallium flux BTC fluorescence, at 10 µM, actives lie on both sides
[8] = inhibitors of larval lipid processing in zebrafish, primary screen, whole organism, PED6 fluorescence, gall bladder and intestine (AID 686;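 active = a full or partial loss of lipid-probe fluorescence in the fish gall bladder, intestine or both, judged by eye; inactive = no fluorescence loss, or compound toxic to the fish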;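 note: larvae 5 to 7 days old with five fish per well; signal comes from phospholipase A2 cleavage of quenched PED6 carried via bile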); conditions: Zebrafish larvae PED6 lipid processing, fluorescence scoring; screened at 20 µM (by protocol)
In short: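 Incubation: overnight exposure of larvae to compound plus PED6 / Test system: live zebrafish larvae aged 5-7 days, whole organism / Amount: 5 larvae per well / Read-out basis: visual per-well fluorescence inhibition score / Signal: visual fluorescence microscopy scoring of gall bladder, gut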

[9] = loss of swimming-algae plug formation – whole organism, Chlamydomonas reinhardtii, WT vs cilia-less mutant, absorbance, 96-well, primary screen (AID 463189;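 active = inhibition at or above 50% relative to wild type and mutant plate controls; inactive = inhibition below 50%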;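 note: 0% = wild type cc124 cells in DMSO and 100% = ciliumless bld1 mutant cells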); conditions: Chlamydomonas reinhardtii gravitaxis, OD600 absorbance, 2 days; at 10 µM; stronger effect = higher value
[10] = measured here: cell density z-score
[11] = measured here: nuclear c-Myc green intensity z-score
[12] = measured here: nuclear pErk red intensity z-score, stronger effect = higher value

Sequence of Dual specificity protein phosphatase 6 (Homo sapiens) (Q16828 whole entry, looked up): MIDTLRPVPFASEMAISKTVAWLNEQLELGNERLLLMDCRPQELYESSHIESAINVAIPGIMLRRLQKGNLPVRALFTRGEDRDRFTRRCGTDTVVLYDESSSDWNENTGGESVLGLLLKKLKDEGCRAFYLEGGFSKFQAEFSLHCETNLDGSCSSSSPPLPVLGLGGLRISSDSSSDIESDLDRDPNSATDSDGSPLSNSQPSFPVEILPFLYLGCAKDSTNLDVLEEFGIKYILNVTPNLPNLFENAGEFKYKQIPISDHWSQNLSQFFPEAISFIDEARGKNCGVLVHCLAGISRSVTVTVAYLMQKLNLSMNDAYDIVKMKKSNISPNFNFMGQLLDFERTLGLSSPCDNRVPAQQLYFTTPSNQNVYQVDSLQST
Sequence of Voltage-gated potassium channel subunit beta-2 (Rattus norvegicus) (P62483 whole entry, looked up): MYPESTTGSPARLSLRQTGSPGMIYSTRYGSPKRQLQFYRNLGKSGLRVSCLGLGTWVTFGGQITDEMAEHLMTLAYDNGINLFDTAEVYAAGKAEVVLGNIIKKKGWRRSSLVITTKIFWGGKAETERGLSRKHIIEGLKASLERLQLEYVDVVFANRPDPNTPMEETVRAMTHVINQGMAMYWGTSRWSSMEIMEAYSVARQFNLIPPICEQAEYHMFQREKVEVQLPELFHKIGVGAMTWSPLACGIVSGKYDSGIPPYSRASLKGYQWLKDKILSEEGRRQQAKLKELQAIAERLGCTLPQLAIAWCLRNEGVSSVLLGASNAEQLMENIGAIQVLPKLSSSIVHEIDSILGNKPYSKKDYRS
Sequence of Alpha-2C adrenergic receptor (Homo sapiens) (P18825 whole entry, looked up): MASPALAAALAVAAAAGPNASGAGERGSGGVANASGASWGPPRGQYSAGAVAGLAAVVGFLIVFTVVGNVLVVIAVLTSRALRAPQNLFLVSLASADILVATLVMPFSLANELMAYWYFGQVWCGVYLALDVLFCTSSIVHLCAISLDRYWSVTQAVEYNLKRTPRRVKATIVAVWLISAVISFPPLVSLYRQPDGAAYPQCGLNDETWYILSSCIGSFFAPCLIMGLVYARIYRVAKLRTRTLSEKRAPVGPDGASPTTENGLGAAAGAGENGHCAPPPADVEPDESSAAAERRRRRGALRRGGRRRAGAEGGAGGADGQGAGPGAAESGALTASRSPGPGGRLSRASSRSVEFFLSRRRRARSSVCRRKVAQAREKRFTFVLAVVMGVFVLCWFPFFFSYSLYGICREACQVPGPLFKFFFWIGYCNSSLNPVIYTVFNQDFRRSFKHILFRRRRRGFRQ

Row | Structure (SMILES) | cell count [1] | inhibition [1] | inhibition [2] | nuclei count [2] [%] | z-score [3, 10] | z-score [3, 11] | z-score [3, 12] | inhibition [4] | fluorescence slope [5] | NADPH fluorescence slope [6] | slope [7] | outcome [8] | inhibition [9]
1 | CN(Cc1c(O)ccc2c1oc(=O)c1ccccc12)C1CCCCC1 | 585 | -2.8% (inactive) | 6.7% (inactive) | 172 | 0.636 | 0.684 | 0.214 | -4.27% (inactive) | -0.348 (inactive) | -7e-05 (inactive) | 0.00514 (inactive) | inactive | 3.79% (inactive)
2 | COCCNc1nc2c(c(=O)n(Cc3ccc(OC)cc3)c(=O)n2C)n1C | 357 | -17.8% (inactive) | -26.3% (inactive) | 128 | 0.697 | 0.778 | -0.00517 | 4.37% (inactive) | -0.32 (inactive) | 7.3e-06 (inactive) | 0.00535 (inactive) | inactive | 15.2% (inactive)
3 | c1ccc(-c2nn3c(C4CCCCC4)nnc3s2)cc1 | 527 | -1.4% (inactive) | -81.3% (inactive) | 142 | -0.66 | 0.347 | 1.15 | -18.6% (inactive) | -0.435 (inactive) | -8.4e-05 (inactive) | 0.00411 (inactive) | inactive | 6.49% (inactive)
4 | O=C1CCC(=O)N1CNc1ccccn1 | 493 | -5% (inactive) | -53.8% (inactive) | 99.7 | -0.594 | -0.186 | -0.375 | 7.93% (inactive) | -0.495 (inactive) | -5.8e-05 (inactive) | 0.00525 (inactive) | inactive | 23.2% (inactive)
5 | CSc1nc(N)nc(SCC(=O)CC(=O)OC(C)C)c1C#N | 553 | -7.1% (inactive) | -118% (inactive) | 212 | 0.352 | -0.157 | -2.15 | 16.8% (inactive) | -0.372 (inactive) | -4.1e-07 (inactive) | 0.00422 (inactive) | inactive | 11.6% (inactive)
6 | CC(C)C(C(=O)Nc1ncn[nH]1)N1C(=O)c2ccccc2C1=O (configuration not stated) | 520 | -7% (inactive) | -28.4% (inactive) | 121 | -1.38 | 0.141 | 1.7 | -4.27% (inactive) | -0.47 (inactive) | -7.2e-06 (inactive) | 0.0054 (inactive) | inactive | 0.44% (inactive)
7 | O=c1[nH]nc2n1CCCCC2 | 530 | -27.5% (inactive) | -139% (inactive) | 180 | 1.3 | -1.27 | -0.317 | 7.73% (inactive) | -0.501 (inactive) | -0.000113 (inactive) | 0.00508 (inactive) | inactive | 11.3% (inactive)
8 | COc1ccc(-c2oc3ncn4nc(COc5ccccc5)nc4c3c2-c2ccc(OC)cc2)cc1 | 621 | -7.9% (inactive) | -75% (inactive) | 194 | -0.444 | -0.952 | -0.924 | -15% (inactive) | -0.327 (inactive) | -1.2e-05 (inactive) | 0.0133 (inactive) | inactive | -3.79% (inactive)
9 | CC(=O)c1c(C(C)=O)c(C)n(NC(=O)c2ccncc2)c1C | 557 | 1.2% (inactive) | -2.4% (inactive) | 133 | 1.16 | -1.48 | 0.477 | 5.26% (inactive) | -0.305 (inactive) | 7.7e-06 (inactive) | 0.00487 (inactive) | inactive | 8.61% (inactive)
10 | C=CCOc1nc2c(c(=O)n(C)c(=O)n2C)n1Cc1ccc(Cl)cc1 | 659 | 7.6% (inactive) | -11.6% (inactive) | 137 | -0.719 | 0.0983 | 0.628 | 27.5% (inactive) | -0.516 (inactive) | -0.000102 (inactive) | 0.00536 (inactive) | inactive | 4.31% (inactive)
11 | CCNc1nc(Oc2ccccc2)nc(OC(C)C(=O)OCC)n1 (configuration not stated) | 674 | 1.4% (inactive) | -19.3% (inactive) | 172 | -0.682 | -0.0206 | 2.56 | -2.07% (inactive) | -0.532 (inactive) | -6.7e-05 (inactive) | 0.00506 (inactive) | inactive | -3.35% (inactive)
12 | CCN1CCCC1Cn1cnc2c([nH]c3ccc(C)cc32)c1=O (configuration not stated) | 319 | -6.8% (inactive) | 13.2% (inactive) | 160 | -0.0977 | 0.977 | 0.149 | 9.42% (inactive) | -0.357 (inactive) | -0.000123 (inactive) | 0.00693 (inactive) | inactive | 128% (active)
13 | COc1ccc(C2=CC(c3cccc(OC)c3)n3nnnc3N2)cc1 (configuration not stated) | 539 | -14.8% (inactive) | -119% (inactive) | 145 | 2.98 | -1.71 | -0.495 | 13.7% (inactive) | -0.474 (inactive) | -6.4e-05 (inactive) | 0.00383 (inactive) | inactive | 6.7% (inactive)
14 | O=C(c1cncc(Br)c1)N1CCCc2ccccc21 | 517 | -1.1% (inactive) | 51.3% (inactive) | 97.5 | 0.808 | -0.814 | -0.316 | -7.86% (inactive) | -0.448 (inactive) | -1.4e-05 (inactive) | 0.00474 (inactive) | inactive | -3.67% (inactive)
